Results from ChEMBL document CHEMBL5030510, “Designed β-Hairpins Inhibit LDH5 Oligomerization and Enzymatic Activity” (J Med Chem, 2021).
The source made the active and inactive calls. The rule behind the calls is not given here. Where a SMILES comes first, the peptide text is derived from it. Bridges are numbered along the chain shown (N, C = ends).

How the values were obtained:
[1] = target: T1, L-lactate dehydrogenase A chain (Homo sapiens, UniProt P00338); test: Inhibition of recombinant full length N-terminal His-tagged human LDHA expressed in Escherichia coli using pyruvate as substrate and NADH as cofactor incubated for 2 hrs by fluorescence assay
Procedure, shortened: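 Reassociation activity assay: 900 nM LDHA stock in phosphate pH 7.4/EDTA/0.05% BSA, acidified 2 min with glycine pH 2.5/BSA. Peptide added in 0.25 M phosphate pH 7.6 and incubated 2 h at RT. Aliquot diluted, then pyruvate (3 mM final) and NADH (0.3 mM final) added. IC50 from dose-response fit.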

[2] = target: T1, L-lactate dehydrogenase A chain; test: Binding affinity to recombinant full length N-terminal His-tagged human LDHA expressed in Escherichia coli assessed as reduction in fluorecence recovery measured after 2 hrs by tryptophan fluorescence emission assay
Procedure, shortened: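 Intrinsic Trp fluorescence: 4 µM LDHA (stock) dissociated 2 min in 0.1 M glycine pH 2.5, then peptide added in 0.25 M phosphate pH 7.6, 1 mM EDTA. No-LDHA blank subtracted. Zero set at pH 2.5 and maximum at the pH 2.5→7.4 control. LDH5 final 0.6 µM.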

[3] = target: T1, L-lactate dehydrogenase A chain; test: Inhibition of recombinant full length N-terminal His-tagged human LDHA oligomerization expressed in Escherichia coli at 150 uM at pH 2.5 to 7.4 measured after 2 hrs by SDS-PAGE analysis
Procedure, shortened: (§1)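 Oligomer state: LDHA (1.3 µM) acidified 2 min with 0.1 M glycine pH 2.5, then peptide added in 0.25 M phosphate pH 7.6, 1 mM EDTA, for 2 h at RT. Cross-linked with glutaraldehyde (5% stock), heated 3 min at 85 °C in LDS buffer, and run on 4–12% Bis-Tris gel in MES buffer.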

[4] = target: T1, L-lactate dehydrogenase A chain; test: Binding affinity to recombinant full length N-terminal His-tagged human LDHA expressed in Escherichia coli assessed as reduction in fluorecence polarization measured after 2 hrs by Alexa Fluor 488 based fluorescence polarization assay
Procedure, shortened: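 Competition FP: LDH5 held 2 min in 0.1 M glycine pH 2.5, then inhibitor added at the reassociation step with Alexa488-labeled cGm peptide (final 12 nM) in 0.25 M phosphate pH 7.6, 1 mM EDTA, with 152.5 nM LDH5. Incubated 2 h at room temperature. FP read at ex 485/em 520 nm. 100% set by probe plus LDH5 alone.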

[5] = target: T1, L-lactate dehydrogenase A chain; test: Inhibition of recombinant full length N-terminal His-tagged human LDHA oligomerization expressed in Escherichia coli at 90 to 150 uM at pH 2.5 to 7.4 measured after 2 hrs by SDS-PAGE analysis; conditions: dose 90-150 µM; procedure, shortened: as §1

| SMILES | IC50 [1] [µM] | further results |
| --- | --- | --- |
| CC(C)C[C@@H]1NC(=O)[C@H](CCCNC(=N)N)NC(=O)[C@H](CCCNC(=N)N)NC(=O)[C@@H](NC(=O)CN)CSSC[C@@H](C(=O)N[C@@H](CCCNC(=N)N)C(=O)NCC(=O)N[C@@H](CCCNC(=N)N)C(=O)O)NC(=O)[C@H](C(C)C)NC(=O)[C@H]([C@@H](C)O)NC(=O)[C@H](Cc2ccccc2)NC(=O)[C@@H]2CSSC[C@H](NC1=O)C(=O)N[C@@H](Cc1c[nH]c3ccccc13)C(=O)N[C@@H](Cc1ccccc1)C(=O)N[C@@H](CCCNC(=N)N)C(=O)N[C@@H](Cc1ccc(O)cc1)C(=O)N2 | 4.5 |  |
| CC(=O)NCC(=O)N[C@@H](CC(N)=O)C(=O)N[C@@H](Cc1ccc(O)cc1)C(=O)N[C@H](C(=O)N[C@@H](Cc1c[nH]c2ccccc12)C(=O)N[C@@H](CC(C)C)C(N)=O)[C@@H](C)O | > 40 |  |
| CC(C)C[C@@H]1NC(=O)[C@H](CCCNC(=N)N)NC(=O)[C@H](CCCNC(=N)N)NC(=O)[C@@H](NC(=O)CN)CSSC[C@@H](C(=O)N[C@@H](CCCNC(=N)N)C(=O)NCC(=O)N[C@@H](CCCNC(=N)N)C(=O)O)NC(=O)[C@H](C(C)C)NC(=O)[C@H](CCC(N)=O)NC(=O)[C@H](CCCNC(=N)N)NC(=O)[C@@H]2CSSC[C@H](NC1=O)C(=O)N[C@@H](Cc1ccc(O)cc1)C(=O)N[C@@H](CCCCN)C(=O)N[C@@H](CCC(N)=O)C(=O)NCC(=O)N2 | 41.4 |  |
| CC(=O)N1CCC[C@H]1C(=O)N[C@H](C(=O)N[C@@H](CCC(N)=O)C(=O)N[C@@H](CCCNC(=N)N)C(=O)N[C@H](C(=O)NCC(N)=O)[C@@H](C)O)C(C)C | > 40 |  |
| CC[C@H](C)[C@@H]1NC(=O)CNC(=O)[C@H](CCCNC(=N)N)NC(=O)[C@H](Cc2ccc(O)cc2)NC(=O)[C@@H]2CSSC[C@H](NC1=O)C(=O)N[C@@H](Cc1ccc(O)cc1)C(=O)N[C@@H](CCCNC(=N)N)C(=O)N[C@@H](CCCNC(=N)N)C(=O)N[C@H](C(=O)N[C@@H](CCCNC(=N)N)C(=O)NCC(=O)O)CSSC[C@H](NC(=O)[C@H](Cc1c[nH]c3ccccc13)NC(=O)[C@@H](N)CCCCN)C(=O)N[C@@H](Cc1ccccc1)C(=O)N[C@@H](CCCNC(=N)N)C(=O)N[C@@H](C(C)C)C(=O)N2 | 29.1 |  |
| CC(C)C[C@@H]1NC(=O)[C@H](CCCNC(=N)N)NC(=O)[C@H](CCCNC(=N)N)NC(=O)[C@@H](NC(=O)CN)CSSC[C@@H](C(=O)N[C@@H](CCCNC(=N)N)C(=O)NCC(=O)N[C@@H](CCCNC(=N)N)C(=O)O)NC(=O)[C@H](C(C)C)NC(=O)[C@H](CC(C)C)NC(=O)[C@H](CC(=O)O)NC(=O)[C@@H]2CSSC[C@H](NC1=O)C(=O)N[C@@H](Cc1ccc(O)cc1)C(=O)N[C@@H](CCCCN)C(=O)N[C@@H](CCC(N)=O)C(=O)N[C@@H](CCCNC(=N)N)C(=O)N2 | 27.3 |  |
| CC[C@H](C)[C@H](NC(=O)CNC(=O)[C@H](CC(N)=O)NC(=O)[C@H](CCC(N)=O)NC(C)=O)C(=O)N[C@@H](CO)C(=O)N[C@@H](CC(=O)O)C(=O)N[C@@H](CC(C)C)C(=O)N[C@H](C(=O)N[C@@H](CCCCN)C(N)=O)C(C)C | > 40 |  |
| CC(C)C[C@@H]1NC(=O)[C@H](CCCNC(=N)N)NC(=O)[C@H](CCCNC(=N)N)NC(=O)[C@@H](NC(=O)CN)CSSC[C@@H](C(=O)N[C@@H](CCCNC(=N)N)C(=O)NCC(=O)N[C@@H](CCCNC(=N)N)C(=O)O)NC(=O)[C@H](C(C)C)NC(=O)[C@H]([C@@H](C)O)NC(=O)[C@H](Cc2ccccc2)NC(=O)[C@@H]2CSSC[C@H](NC1=O)C(=O)N[C@@H](Cc1ccc(O)cc1)C(=O)N[C@@H](CCCNC(=N)N)C(=O)N[C@@H](Cc1ccccc1)C(=O)N[C@@H](Cc1c[nH]c3ccccc13)C(=O)N2 (H-GCRRLCYRFWCFTVCRGR-OH; disulfide 2-15, 6-11) | 2.5 | inhibition [3]: Active; Activity [4]: Dose-Dependent Effect; inhibition [5]: Active |
| CC(C)C[C@@H]1NC(=O)[C@H](CCCNC(=N)N)NC(=O)[C@H](CCCNC(=N)N)NC(=O)[C@@H](NC(=O)CN)CSSC[C@@H](C(=O)N[C@@H](CCCNC(=N)N)C(=O)NCC(=O)N[C@@H](CCCNC(=N)N)C(=O)O)NC(=O)[C@H](C(C)C)NC(=O)[C@H]([C@@H](C)O)NC(=O)[C@H](Cc2ccccc2)NC(=O)[C@@H]2CSSC[C@H](NC1=O)C(=O)N[C@@H](CC(=O)O)C(=O)N[C@@H](CCCNC(=N)N)C(=O)N[C@@H](Cc1ccccc1)C(=O)N[C@@H](Cc1c[nH]c3ccccc13)C(=O)N2 | 10.4 |  |

Now from value to compound, other results behind:

| IC50 [1] [µM] | SMILES | further results |
| --- | --- | --- |
| > 40 | CC(C)C[C@@H]1NC(=O)[C@H](CCCNC(=N)N)NC(=O)[C@H](CCCNC(=N)N)NC(=O)[C@@H](NC(=O)CN)CSSC[C@@H](C(=O)N[C@@H](CCCNC(=N)N)C(=O)NCC(=O)N[C@@H](CCCNC(=N)N)C(=O)O)NC(=O)[C@H](C(C)C)NC(=O)[C@H]([C@@H](C)O)NC(=O)[C@H](Cc2ccccc2)NC(=O)[C@@H]2CSSC[C@H](NC1=O)C(=O)N[C@@H]([C@@H](C)O)C(=O)NCC(=O)N[C@@H](CCC(N)=O)C(=O)N[C@@H](CCCNC(=N)N)C(=O)N2 |  |
| 36.6 | CC(C)C[C@@H]1NC(=O)[C@H](CCCNC(=N)N)NC(=O)[C@H](CCCNC(=N)N)NC(=O)[C@@H](NC(=O)CN)CSSC[C@@H](C(=O)N[C@@H](CCCNC(=N)N)C(=O)NCC(=O)N[C@@H](CCCNC(=N)N)C(=O)O)NC(=O)[C@H](Cc2ccc(O)cc2)NC(=O)[C@H]([C@@H](C)O)NC(=O)[C@H](C(C)C)NC(=O)[C@@H]2CSSC[C@H](NC1=O)C(=O)N[C@@H](Cc1ccc(O)cc1)C(=O)N[C@@H](CCCCN)C(=O)N[C@@H](CCC(N)=O)C(=O)N[C@@H](CCCNC(=N)N)C(=O)N2 |  |
| 24.8 | CC[C@H](C)[C@@H]1NC(=O)CNC(=O)[C@H](CCCNC(=N)N)NC(=O)[C@H](Cc2ccc(O)cc2)NC(=O)[C@@H]2CSSC[C@H](NC1=O)C(=O)N[C@@H](C(C)C)C(=O)N[C@@H]([C@@H](C)O)C(=O)N[C@@H](Cc1ccc(O)cc1)C(=O)N[C@H](C(=O)N[C@@H](CCCNC(=N)N)C(=O)NCC(=O)N[C@@H](CCCNC(=N)N)C(=O)O)CSSC[C@H](NC(=O)CN)C(=O)N[C@@H](CCCNC(=N)N)C(=O)N[C@@H](CCCNC(=N)N)C(=O)N[C@@H](CC(C)C)C(=O)N2 (H-GCRRLCYRGICVTYCRGR-OH; disulfide 2-15, 6-11) | Activity [2]: Dose-Dependent Effect |
| 24 | CC(C)C[C@@H]1NC(=O)[C@H](CCCNC(=N)N)NC(=O)[C@H](CCCNC(=N)N)NC(=O)[C@@H](NC(=O)CN)CSSC[C@@H](C(=O)N[C@@H](CCCNC(=N)N)C(=O)NCC(=O)N[C@@H](CCCNC(=N)N)C(=O)O)NC(=O)[C@H](C(C)C)NC(=O)[C@H]([C@@H](C)O)NC(=O)[C@H](Cc2ccccc2)NC(=O)[C@@H]2CSSC[C@H](NC1=O)C(=O)N[C@@H](Cc1ccc(O)cc1)C(=O)N[C@@H](CCCCN)C(=O)N[C@@H](CCC(N)=O)C(=O)N[C@@H](CCCNC(=N)N)C(=O)N2 |  |
| > 40 | CC[C@H](C)[C@@H]1NC(=O)[C@H](Cc2ccc(O)cc2)NC(=O)[C@H](CC(N)=O)NC(=O)[C@@H]2CSSC[C@H](NC(=O)[C@H](CC(C)C)NC(=O)[C@H](CCCNC(=N)N)NC(=O)[C@H](CCCNC(=N)N)NC(=O)[C@@H](NC(=O)CN)CSSC[C@@H](C(=O)N[C@@H](CCCNC(=N)N)C(=O)NCC(=O)N[C@@H](CCCNC(=N)N)C(=O)O)NC1=O)C(=O)N[C@@H](Cc1ccc(O)cc1)C(=O)N[C@@H](CCCCN)C(=O)N[C@@H](CCC(N)=O)C(=O)N[C@@H](CC(C)C)C(=O)N2 |  |
| > 40 | CC(C)C[C@@H]1NC(=O)[C@H](CCCNC(=N)N)NC(=O)[C@H](CCCNC(=N)N)NC(=O)[C@@H](NC(=O)CN)CSSC[C@@H](C(=O)N[C@@H](CCCNC(=N)N)C(=O)NCC(=O)N[C@@H](CCCNC(=N)N)C(=O)O)NC(=O)[C@H](C(C)C)NC(=O)[C@H]([C@@H](C)O)NC(=O)[C@H](Cc2ccccc2)NC(=O)[C@@H]2CSSC[C@H](NC1=O)C(=O)N[C@@H](CC(=O)O)C(=O)N[C@@H](CCCNC(=N)N)C(=O)N[C@@H](Cc1ccccc1)C(=O)N[C@@H](C)C(=O)N2 (H-GCRRLCDRFACFTVCRGR-OH; disulfide 2-15, 6-11) | Activity [2]: inactive |
